From ChEMBL document CHEMBL1156821, “Transforming rhinacanthin analogues from potent anticancer agents into potent antimalarial agents” (J Med Chem, 2010)
The source made the active and inactive calls. The calls are words filed in the database; no cut-off is given here.

What was measured:
Plasmodium falciparum [1] = test: Antimalarial activity against multidrug-resistant Plasmodium falciparum K1 infected in erythrocytes after 48 hrs by [3H]hypoxanthine incorporation assay; assay type: functional, organism-based
Summary of the method: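 P. falciparum K1 (multidrug-resistant) was grown in RPMI 1640 with 20 mM HEPES, 32 mM NaHCO3, 10% […] human serum and 3% erythrocytes, at 37 C under 3% CO2. Early-ring cultures (1.5% erythrocytes, 1% parasitemia) were exposed to compound for 24 h at 0.1% final DMSO. [3H]hypoxanthine (0.5 μCi) was then added for a further 24 h, and incorporation was counted by scintillation. IC50 is the 50% growth reduction; values are the mean of six replicates; dihydroartemisinin was the reference.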

Vero = test: Cytotoxicity against African green monkey Vero cells by MTT assay; assay type: cell-based; conditions: Chlorocebus sabaeus
[2] = Inhibition of wild type Saccharomyces cerevisiae CK Cytochrome b-c1 complex by spectrophotometry
Summary of the method: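 Purified bc1 from wild-type yeast strain CKWT grown in YPGal was diluted to 8 nM. Inhibitor was added before starting with 50 μM decylubiquinol; 550 nm read at room temperature. IC50 taken from a concentration series.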

Saccharomyces cerevisiae [3] = test: Inhibition of electron transfer from Q(o) site to iron cluster of Saccharomyces cerevisiae CK Cytochrome b-c1 complex assessed as DQH-induced reduction of cyt bc1 complex by redoxdifference spectra
Summary of the method: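 Purified yeast bc1 at 2 μM in 50 mM K-phosphate with 0.05% UM; inhibitors added at final 5 μM (test) or 40 μM (stigmatellin, antimycin A). Redox difference spectra recorded as decylubiquinol-reduced bc1-inhibitor complex minus protein-inhibitor complex.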

[4] = Therapeutic index, ratio of IC50 for African green monkey (Cercopithecus aethiops) Vero cells to IC50 for multidrug-resistant Plasmodium falciparum K1; assay type: cell-based; conditions: read-out: Ratio IC50
Plasmodium falciparum [5] = test: Inhibition of Cytochrome b-c1 complex in Plasmodium falciparum 3D7 cell free extracts assessed as decyclobiquinol-linked cytochrome c reduction by spectrophotometry
Summary of the method: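 Cell-free extract of P. falciparum 3D7 was made by 20 s sonication on ice and adjusted to 0.1 mg protein/mL by Bradford assay. Steady-state decylubiquinol/cytochrome c reductase activity was read at ε550-542nm at 21 C in 50 mM potassium phosphate pH 7.5 with 2 mM EDTA, 10 mM KCN and 30 μM equine cytochrome c. Reactions were started with 50 μM decylubiquinol, compound added without preincubation, DMSO ≤0.3%. IC50 came from four-parameter sigmoidal fits of three separate assays.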

[6] = Inhibition of Cytochrome b-c1 complex in yeast mitochondrial membrane assessed as decyclobiquinol-linked cytochrome c reduction by spectrophotometry; assay type: cell membranes, Saccharomyces cerevisiae
Summary of the method: (§1)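 Steady-state decylubiquinol/cytochrome c reductase in yeast mitochondrial membranes (YPD-grown at 28 C) or male Wistar rat (125-170 g) liver microsomes. bc1 set to 5 nM; 50 mM K-phosphate pH 7.5, 2 mM EDTA, 10 mM KCN, 30 μM equine cytochrome c. Start: 50 μM decylubiquinol. ε550-542nm read at 21 C; no preincubation, DMSO ≤0.3%. IC50 from four-parameter sigmoidal fit, three separate assays.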

[7] = Inhibition of Cytochrome b-c1 complex in Wistar rat liver microsomes assessed as decyclobiquinol-linked cytochrome c reduction by spectrophotometry; set-up: species or system Microsome; summary of the method: as §1
Saccharomyces cerevisiae [8] = test: Inhibition of Saccharomyces cerevisiae CK Cytochrome b-c1 complex assessed as DQH-induced reduction of cyt bc1 complex by redoxdifference spectra
[9] = Plasmodium falciparum, K1, read-out: IC50

SMILES	IC50 (Plasmodium falciparum [1]; [9]) [nM]	IC50 (Vero) [nM]	other results
CCCC(=O)OCCCC1=C(O)C(=O)c2ccccc2C1=O	–	–	IC50 (Plasmodium falciparum [1]): Not Active
CCCCCCCCC(=O)OCC(C)(C)CC1=C(O)C(=O)c2ccccc2C1=O	500	150000	–
CCCCCCC(C)C(=O)OCC(C)(C)CC1=C(O)C(=O)c2ccccc2C1=O (centres undefined)	110	450	–
CCCCC(=O)OCC(C)(C)CC1=C(O)C(=O)c2ccccc2C1=O	580	7840	–
CC(=O)OCCCC1=C(O)C(=O)c2ccccc2C1=O	–	–	IC50 (Plasmodium falciparum [1]): Not Active
CCCCCCCCCCCCCC(=O)OCC(C)(C)CC1=C(O)C(=O)c2ccccc2C1=O	32	58400	IC50 [2]: 770 nM; Activity (Saccharomyces cerevisiae [3]): Active; selectivity ratio [4]: 1830; IC50 (Plasmodium falciparum [5]): 8 nM; IC50 [6]: 79.6 nM; IC50 [7]: 2500 nM
CCC(C)C(=O)OCC(C)(C)CC1=C(O)C(=O)c2ccccc2C1=O (centres undefined)	220	870	–
CCCCCCCCCCC(=O)OCC(C)(C)CC1=C(O)C(=O)c2ccccc2C1=O	700	> 233000	–
CCC(CC)C(=O)OCC(C)(C)CC1=C(O)C(=O)c2ccccc2C1=O	16600	104000	–
CCCCCC[C@H]1C(=O)O[C@H](C)[C@H](NC(=O)c2cccc(NC=O)c2O)C(=O)O[C@@H](C)[C@@H]1OC(=O)CC(C)C	–	–	Activity (Saccharomyces cerevisiae [8]): Active
CC(=O)OCC(C)(C)CC1=C(O)C(=O)c2ccccc2C1=O	10900	139000	–
CC(C)C(=O)OCC(C)(C)CC1=C(O)C(=O)c2ccccc2C1=O	910	123000	–
CCC(C)CC(=O)OCC(C)(C)CC1=C(O)C(=O)c2ccccc2C1=O (centres undefined)	190	2300	–
CCCC(C)C(=O)OCC(C)(C)CC1=C(O)C(=O)c2ccccc2C1=O (centres undefined)	120	120	–
CCCCCCCCCCCCCCCC(=O)OCC(C)(C)CC1=C(O)C(=O)c2ccccc2C1=O	30	4410	–
CCCCCCC(=O)OCC(C)(C)CC1=C(O)C(=O)c2ccccc2C1=O	810	99300	–
CCCCCCCC(=O)OCC1(CC2=C(O)C(=O)c3ccccc3C2=O)CCCCC1	2630	–	–
CCCCCCCC(=O)OCCCC1=C(O)C(=O)c2ccccc2C1=O	5150	–	–
CCCCCC(=O)OCC(C)(C)CC1=C(O)C(=O)c2ccccc2C1=O	1120	169000	–
CC(C)CC(=O)OCC(C)(C)CC1=C(O)C(=O)c2ccccc2C1=O	410	550	–
C[C@H]1[C@@H](O)O[C@@H]2O[C@@]3(C)CC[C@H]4[C@H](C)CC[C@@H]1[C@@]24OO3 [ARTENIMOL]	3.5	–	–
CCCCCCCCCCCC(=O)OCC(C)(C)CC1=C(O)C(=O)c2ccccc2C1=O	900	249000	–
C/C=C(C)/C=C/C=C/[C@H](OC)[C@@H](C)[C@@H](OC)[C@@H](C)CCc1oc2c(O)c(OC)cc(OC)c2c(=O)c1C [STIGMATELLIN]	–	–	IC50 [2]: 9.1 nM; Activity (Saccharomyces cerevisiae [3]): Active
CC[C@H](C)C(=O)OCC(C)(C)CC1=C(O)C(=O)c2ccccc2C1=O	110	570	–
CCCCCCCCCCCCCCCCCC(=O)OCC(C)(C)CC1=C(O)C(=O)c2ccccc2C1=O	133	15500	–
CCCCCCCC(=O)OCC(C)(C)CC1=C(O)C(=O)c2ccccc2C1=O	130	> 259000	IC50 [2]: 840 nM; Activity (Saccharomyces cerevisiae [3]): Active; selectivity ratio [4]: > 1990; IC50 (Plasmodium falciparum [5]): 5.4 nM; IC50 [6]: 16 nM; IC50 [7]: 3000 nM
CCCC(=O)OCC(C)(C)CC1=C(O)C(=O)c2ccccc2C1=O	910	73200	–
CCCCCCCCCC(=O)OCC(C)(C)CC1=C(O)C(=O)c2ccccc2C1=O	720	203000	–
CCC(=O)OCC(C)(C)CC1=C(O)C(=O)c2ccccc2C1=O	4100	60100	–
